Here are results for one compound from ChEMBL document CHEMBL3745659, “Synthesis and Characterization of 4,11-Diaminoanthra[2,3-b]furan-5,10-diones: Tumor Cell Apoptosis through tNOX-Modulated NAD(+)/NADH Ratio and SIRT1” (J Med Chem, 2015).

For orientation: IC50 means the concentration at which inhibition is half-maximal.

Calls of active or inactive are those of the source. No cut-off for these calls is given here.

In series [1] the target is T1, Ecto-NOX disulfide-thiol exchanger 2 (Homo sapiens) (UniProt Q16206).
T1 sequence (whole entry): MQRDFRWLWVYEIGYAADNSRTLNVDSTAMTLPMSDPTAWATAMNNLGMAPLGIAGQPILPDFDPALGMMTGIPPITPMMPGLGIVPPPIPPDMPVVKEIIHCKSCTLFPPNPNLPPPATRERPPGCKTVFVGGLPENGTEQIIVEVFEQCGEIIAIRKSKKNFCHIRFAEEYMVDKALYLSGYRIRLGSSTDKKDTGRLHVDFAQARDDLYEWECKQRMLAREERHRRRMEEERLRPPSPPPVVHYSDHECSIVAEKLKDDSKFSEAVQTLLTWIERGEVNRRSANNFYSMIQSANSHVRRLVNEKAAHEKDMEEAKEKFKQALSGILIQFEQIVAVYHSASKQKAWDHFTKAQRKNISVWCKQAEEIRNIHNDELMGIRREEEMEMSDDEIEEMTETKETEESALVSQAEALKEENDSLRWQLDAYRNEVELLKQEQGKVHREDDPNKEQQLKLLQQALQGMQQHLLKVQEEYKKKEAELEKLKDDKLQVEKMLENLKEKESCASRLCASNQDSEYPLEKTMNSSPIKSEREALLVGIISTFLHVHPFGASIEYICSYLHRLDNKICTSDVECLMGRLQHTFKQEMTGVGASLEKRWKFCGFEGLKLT
As to the kind of experiment: Inhibition of tNOX in human AGS cells assessed as reduction in cell migration. Type of series: cell-based.

Series [2] concerns CCRF-CEM. As to the kind of experiment: Antiproliferative activity against human CEM cells after 72 hrs by MTT assay. The class given is functional, cell-based. Background: Formazan colour is commonly taken as a measure of viable cells.
The test system of series [3] is HeLa. In words: Antiproliferative activity against human HeLa cells after 72 hrs by MTT assay. The class given is functional, cell-based.
A short description of series [4]: Drug uptake in human K562/4 cells at 3 uM incubated for 2 hrs in presence of verapamil by flow cytometric analysis. The class given is ADME, cell-based. The following applies: k562/4, 2 h. The method, boiled down: (§1)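 K562 and K562/4 cells incubated 2 h with 3 µM compound; uptake measured by flow cytometry as ratios (arbitrary units) of mean fluorescence channels of the histograms; verapamil (10 µM), a Pgp transport blocker, added 30 min before compound where used.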
In general terms: A flow cytometer gives signals particle by particle.

Series [5] has as its system K562. In words: Drug uptake in human K562 cells at 3 uM incubated for 2 hrs in presence of verapamil by flow cytometric analysis. Conditions: k562, 2 h. The class given is ADME, cell-based. In short, it runs like this:
as §1

Series [6] in a line: Drug uptake in human K562/4 cells at 3 uM incubated for 2 hrs by flow cytometric analysis. Type of series: ADME, cell-based. The following applies: k562/4, 2 h. In short, it runs like this: as §1
Series [7] deals with T2, DNA topoisomerase 1 (Homo sapiens) (UniProt P11387).
T2 sequence (whole entry): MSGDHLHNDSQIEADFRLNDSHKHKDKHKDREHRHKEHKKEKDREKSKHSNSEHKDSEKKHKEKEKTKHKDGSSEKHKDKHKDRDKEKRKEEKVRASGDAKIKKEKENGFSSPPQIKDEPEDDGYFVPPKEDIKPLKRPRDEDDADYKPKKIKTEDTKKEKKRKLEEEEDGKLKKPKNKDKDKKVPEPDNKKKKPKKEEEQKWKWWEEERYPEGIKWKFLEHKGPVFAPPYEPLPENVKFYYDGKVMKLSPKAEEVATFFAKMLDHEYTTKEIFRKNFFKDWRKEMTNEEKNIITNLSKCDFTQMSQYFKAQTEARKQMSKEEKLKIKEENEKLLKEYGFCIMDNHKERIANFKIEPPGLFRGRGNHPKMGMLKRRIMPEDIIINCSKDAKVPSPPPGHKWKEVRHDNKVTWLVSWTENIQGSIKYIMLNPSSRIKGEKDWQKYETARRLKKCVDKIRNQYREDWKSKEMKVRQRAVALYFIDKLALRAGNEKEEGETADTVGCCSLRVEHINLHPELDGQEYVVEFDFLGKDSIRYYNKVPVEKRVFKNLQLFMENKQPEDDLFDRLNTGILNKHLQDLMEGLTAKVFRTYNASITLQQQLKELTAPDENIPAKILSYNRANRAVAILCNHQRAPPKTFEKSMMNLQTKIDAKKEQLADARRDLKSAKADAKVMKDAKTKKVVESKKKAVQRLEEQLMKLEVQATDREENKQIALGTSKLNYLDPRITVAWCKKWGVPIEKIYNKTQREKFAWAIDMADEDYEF
In words: Inhibition of Top1 (unknown origin)-mediated relaxation of pBR322 DNA at 0.5 uM incubated for 30 mins by ethidium bromide staining-based gel electrophoresis assay. In short, it runs like this: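 Supercoiled pBR322 plasmid treated with Top1 without drug or with compound at 0.5, 2.5 or 10 µM; camptothecin as reference; relaxation assessed by gel electrophoresis.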

In series [8] the test system is AGS. In words: Induction of apoptosis in human AGS cells after 24 hrs by annexin V-FITC staining-based flow cytometric analysis. Type of series: functional, cell-based. In short, it runs like this: (§2)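 AGS cells exposed to compound for 24 h; Annexin V-FITC staining and flow cytometry used to give percentage of apoptotic cells; mean ± S.E. from at least three independent experiments.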

The test system of series [9] is AGS. In words: Induction of apoptosis in human AGS cells assessed as necrotic cells at 0.1 uM after 24 hrs by annexin V-FITC staining-based flow cytometric analysis (Rvb=0.9%). Type of series: functional. In short, it runs like this:
as §2

Series [10] concerns AGS. As to the kind of experiment: Induction of apoptosis in human AGS cells assessed as necrotic cells at 1 uM after 24 hrs by annexin V-FITC staining-based flow cytometric analysis (Rvb=0.9%). The class given is functional. The method, boiled down: as §2
Series [11] deals with AGS. As to the kind of experiment: Induction of apoptosis in human AGS cells assessed as late apoptotic cells at 1 uM after 24 hrs by annexin V-FITC staining-based flow cytometric analysis (Rvb=0.3%). The class given is functional. In short, it runs like this: as §2
The test system of series [12] is AGS. As to the kind of experiment: Induction of apoptosis in human AGS cells assessed as viable cells at 0.1 uM after 24 hrs by annexin V-FITC staining-based flow cytometric analysis (Rvb=91.5%). Type of series: functional. The following applies: read-out: Activity. In short, it runs like this: as §2
For series [13], the system named is AGS. In words: Upregulation of caspase3-directed PARP cleavage in human AGS cells at 5 uM after 24 hrs by Western blot analysis. The class given is functional, cell-based. For orientation: In western blotting, separated proteins are transferred to a membrane and probed.
The subject of series [14] is AGS. As to the kind of experiment: Downregulation of Bid protein level in human AGS cells after 24 hrs by Western blot analysis. The class given is functional, cell-based.
Series [15] concerns AGS. As to the kind of experiment: Upregulation of acetylated p53 level in human AGS cells at 1 and 5 uM after 24 hrs by Western blot analysis. Type of series: functional, cell-based.
In series [16] the test system is AGS. In words: Downregulation of SIRT1 protein level in human AGS cells at 1 and 5 uM after 24 after 24 hrs by Western blot analysis. The class given is functional, cell-based.
Series [17] deals with Calf thymus DNA. As to the kind of experiment: Binding affinity to calf thymus double stranded DNA assessed as number of base pairs covered by one molecule of compound by spectrophotometric titration method. Type of series: nucleic-acid assay. The following applies: Bos taurus.
Series [18] concerns L1210. As to the kind of experiment: Antiproliferative activity against mouse L1210 cells after 72 hrs by MTT assay. Conditions: L1210, 72 h.

`CNCCNc1c2c(c(NCCNC)c3occc13)C(=O)c1ccccc1C2=O`: the inhibition result in [1] and in [7] was “Active” each time. Further, the IC50 amounted to 190 nM in series [2], 170 nM in series [3] and 100 nM in [18]. Moreover, the Drug uptake entry in series [4], in [5] and in series [6] was “Active” each time. The Activity result in series [8] is “Dose-dependent effect”; in [9], 10.2%; in series [10] it was 15.4%; in series [11], 1.3%; in [17], 3. For the same compound, the viability at 0.1 µM in [12] came out at 63.2%. Besides, the outcome in series [13], in series [14], in [15] and in [16] was Active.
